{"source": "ChEMBL document CHEMBL4732114", "about": "“Design and structural optimization of novel 2H-benzo[h]chromene derivatives that target AcrB and reverse bacterial multidrug resistance” (Eur J Med Chem, 2021)", "key": {"[1]": {"biological_target": "T1, Multidrug efflux pump subunit AcrB (Escherichia coli (strain K12)) (UniProt P31224)", "T1 sequence (whole entry)": "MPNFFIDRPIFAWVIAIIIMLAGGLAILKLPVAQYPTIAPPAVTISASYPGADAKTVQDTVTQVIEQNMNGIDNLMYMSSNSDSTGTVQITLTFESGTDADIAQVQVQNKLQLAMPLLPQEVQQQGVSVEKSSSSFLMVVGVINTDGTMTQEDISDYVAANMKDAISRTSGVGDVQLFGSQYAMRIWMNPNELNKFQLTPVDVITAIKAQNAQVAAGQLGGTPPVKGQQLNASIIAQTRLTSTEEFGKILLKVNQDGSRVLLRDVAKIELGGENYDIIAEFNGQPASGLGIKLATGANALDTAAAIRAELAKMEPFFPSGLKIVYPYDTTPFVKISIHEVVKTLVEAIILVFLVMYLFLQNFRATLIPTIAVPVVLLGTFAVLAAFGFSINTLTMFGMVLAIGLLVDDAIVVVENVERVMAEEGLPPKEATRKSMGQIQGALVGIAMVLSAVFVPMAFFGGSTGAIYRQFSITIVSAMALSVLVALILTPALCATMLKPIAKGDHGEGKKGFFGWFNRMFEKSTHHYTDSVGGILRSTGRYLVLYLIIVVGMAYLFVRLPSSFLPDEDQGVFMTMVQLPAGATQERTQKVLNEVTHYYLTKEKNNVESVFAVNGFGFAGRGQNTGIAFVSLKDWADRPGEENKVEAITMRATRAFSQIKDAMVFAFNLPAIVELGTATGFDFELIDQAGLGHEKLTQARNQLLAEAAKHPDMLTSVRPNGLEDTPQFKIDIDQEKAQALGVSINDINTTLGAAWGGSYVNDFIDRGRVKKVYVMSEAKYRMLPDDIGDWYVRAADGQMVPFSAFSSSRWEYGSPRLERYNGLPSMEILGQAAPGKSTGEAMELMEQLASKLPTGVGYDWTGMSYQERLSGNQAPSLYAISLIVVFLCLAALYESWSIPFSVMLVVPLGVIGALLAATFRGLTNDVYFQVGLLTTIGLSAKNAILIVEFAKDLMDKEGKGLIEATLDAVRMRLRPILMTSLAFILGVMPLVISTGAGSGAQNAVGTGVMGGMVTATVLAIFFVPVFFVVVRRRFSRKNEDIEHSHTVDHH", "experiment": "Inhibition of AcrB in Escherichia coli BW25113 assessed as reduction in glucose-induced nile red efflux at 100 to 200 uM preincubated for 15 mins followed by nile red addition and incubated for 3 hrs in shaker in presence of CCCP by fluorimetric analysis", "settings": "dose 100-200 µM, time 3.25 hrs", "outline": "(§1)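 Wild-type and AcrB-deleted cells were preloaded with Nile Red, with or without compound. Fluorescence was recorded, and efflux was triggered at 100 s with 0.2% glucose. Traces were compared with the deletion-strain level. Triplicate experiments used different cell batches.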"}, "[2]": {"tested_on": "Cell membrane", "experiment": "Induction of outer membrane permeabilization in wild type Escherichia coli BW25113 assessed as increase in nitrocefin hydrolysis at 256 ug/ml in presence of CCCP by spectroscopic analysis", "settings": "dose 256 µg/ml", "outline": "(§2)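 Intact E. coli were treated with 10 μM CCCP to block nitrocefin efflux, then given compound, nothing, or polymyxin B as permeabilizer control. Nitrocefin was added, and hydrolysis by periplasmic β-lactamase was followed as the rise in absorbance at 490 nm. Duplicate experiments were run on different days.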"}, "[3]": {"biological_target": "T1, Multidrug efflux pump subunit AcrB (Escherichia coli (strain K12))", "experiment": "Inhibition of AcrB in Escherichia coli BW25113 assessed as reduction in glucose-induced nile red efflux at 50 uM preincubated for 15 mins followed by nile red addition and incubated for 3 hrs in shaker in presence of CCCP by fluorimetric analysis", "settings": "time 3.25 hrs", "outline": "as §1"}, "[4]": {"tested_on": "Cell membrane", "experiment": "Induction of outer membrane permeabilization in wild type Escherichia coli BW25113 assessed as increase in nitrocefin hydrolysis at 64 ug/ml in presence of CCCP by spectroscopic analysis", "settings": "dose 64 µg/ml", "outline": "as §2"}, "[5]": {"tested_on": "Cell membrane", "experiment": "Induction of inner membrane permeabilization in wild type Escherichia coli BW25113 assessed as perturbation of proton motive force at 64 ug/ml measured after 10 mins in presence of CCCP and glucose by Di0C2(3) probe based fluorescence assay", "settings": "escherichia coli bw25113, 10 min, dose 64 µg/ml", "outline": "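Cell suspensions were left untreated or exposed to 8-128 µg/mL compound for 10 min. DiOC₂(3) was then added and fluorescence followed to a plateau. Cells were re-energized with 0.5% glucose, and the rise in fluorescence was read as membrane-potential build-up. CCCP was added last to dissipate the potential.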"}, "[6]": {"experiment": "Cytotoxicity against human HepG2 cells assessed as growth inhibition at 10 uM relative to control", "assay_type": "cell-based", "settings": "read-out: GI", "outline": "(§3)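 HepG2 cells treated at 10 μM and at 100 μM. Cell viability or inhibition rate recorded per concentration, with paclitaxel as positive control.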"}, "[7]": {"experiment": "Cytotoxicity against human HepG2 cells assessed as growth inhibition at 100 uM relative to control", "assay_type": "cell-based", "settings": "read-out: GI", "outline": "as §3"}, "[8]": {"biological_target": "T1, Multidrug efflux pump subunit AcrB (Escherichia coli (strain K12))", "experiment": "Inhibition of AcrB in multidrug-resistant Escherichia coli BW25113 assessed as potentiation of levofloxacin-induced antibacterial activity by measuring fold change in levofloxacin MIC at 8 ug/ml by checkerboard titration method relative to levofloxacin MIC", "settings": "dose 8.0 µg/ml"}, "[9]": {"biological_target": "T1, Multidrug efflux pump subunit AcrB (Escherichia coli (strain K12))", "experiment": "Inhibition of AcrB in multidrug-resistant Escherichia coli BW25113 assessed as potentiation of chloramphenicol-induced antibacterial activity by measuring fold change in chloramphenicol MIC at 64 ug/ml by checkerboard titration method relative to chloramphenicol MIC", "settings": "dose 64.0 µg/ml"}, "[10]": {"biological_target": "T1, Multidrug efflux pump subunit AcrB (Escherichia coli (strain K12))", "experiment": "Inhibition of AcrB in multidrug-resistant Escherichia coli BW25113 assessed as potentiation of tetraphenylphosphonium-induced antibacterial activity by measuring fold change in tetraphenylphosphonium MIC at 64 ug/ml by checkerboard titration method relative to tetraphenylphosphonium MIC", "settings": "dose 64.0 µg/ml"}, "[11]": {"biological_target": "T1, Multidrug efflux pump subunit AcrB (Escherichia coli (strain K12))", "experiment": "Inhibition of AcrB in multidrug-resistant Escherichia coli BW25113 assessed as potentiation of tetraphenylphosphonium-induced antibacterial activity by measuring fold change in tetraphenylphosphonium MIC at 128 ug/ml by checkerboard titration method relative to tetraphenylphosphonium MIC", "settings": "dose 128.0 µg/ml"}, "[12]": {"biological_target": "T1, Multidrug efflux pump subunit AcrB (Escherichia coli (strain K12))", "experiment": "Inhibition of AcrB in multidrug-resistant Escherichia coli BW25113 assessed as potentiation of erythromycin-induced antibacterial activity by measuring fold change in erythromycin MIC at 128 ug/ml by checkerboard titration method relative to erythromycin MIC", "settings": "dose 128.0 µg/ml"}, "[13]": {"biological_target": "T1, Multidrug efflux pump subunit AcrB (Escherichia coli (strain K12))", "experiment": "Inhibition of AcrB in multidrug-resistant Escherichia coli BW25113 assessed as potentiation of levofloxacin-induced antibacterial activity by measuring fold change in levofloxacin MIC at 128 ug/ml by checkerboard titration method relative to levofloxacin MIC", "settings": "dose 128.0 µg/ml"}, "[14]": {"biological_target": "T1, Multidrug efflux pump subunit AcrB (Escherichia coli (strain K12))", "experiment": "Inhibition of AcrB in multidrug-resistant Escherichia coli BW25113 assessed as potentiation of chloramphenicol-induced antibacterial activity by measuring fold change in chloramphenicol MIC at 128 ug/ml by checkerboard titration method relative to chloramphenicol MIC", "settings": "dose 128.0 µg/ml"}, "[15]": {"biological_target": "T1, Multidrug efflux pump subunit AcrB (Escherichia coli (strain K12))", "experiment": "Inhibition of AcrB in multidrug-resistant Escherichia coli BW25113 assessed as potentiation of tetraphenylphosphonium-induced antibacterial activity by measuring fold change in tetraphenylphosphonium MIC at 8 ug/ml by checkerboard titration method relative to tetraphenylphosphonium MIC", "settings": "dose 8.0 µg/ml"}}, "note": "Active and inactive are the calls of the source. The rule behind the calls is not given here.", "data": [{"smiles": "CC1(C)CC(=O)c2ccc(OCCNC3CCCC3)cc2O1", "values": [{"measurement": "inhibition", "setting": "[1]", "value": "Active"}]}, {"smiles": "Cc1ccccc1COc1cccc2c3c(c(-c4nnco4)cc12)CCC(C)(C)O3", "values": [{"measurement": "Activity", "setting": "[2]", "value": "Not Active"}]}, {"smiles": "C=CC(=O)Nc1ccc(COc2cccc3c4c(c(Cn5cnnn5)cc23)CCC(C)(C)O4)cc1", "values": [{"measurement": "inhibition", "setting": "[3]", "value": "Active"}]}, {"smiles": "CC1(C)CCc2c(-c3nnco3)cc3c(OCc4ccc([N+](=O)[O-])cc4)cccc3c2O1", "values": [{"measurement": "Activity", "setting": "[2]", "value": "Not Active"}]}, {"smiles": "CC1(C)CCc2c(Cn3cnnn3)cc3c(OCc4ccccc4)cccc3c2O1", "values": [{"measurement": "Activity", "setting": "[4]", "value": "Not Active"}]}, {"smiles": "CNC(=O)c1ccc(COc2cccc3c4c(c(Cn5cnnn5)cc23)CCC(C)(C)O4)cc1", "values": [{"measurement": "inhibition", "setting": "[1]", "value": "Active"}, {"measurement": "Activity", "setting": "[4]", "value": "Not Active"}]}, {"smiles": "CC1(C)CCc2c(C(=O)O)cc3c(OCc4ccccc4)cccc3c2O1", "values": [{"measurement": "Activity", "setting": "[5]", "value": "Not Active"}]}, {"smiles": "CC1(C)CCc2c(-c3nnco3)cc3c(OCc4ccc(C#N)cc4)cccc3c2O1", "values": [{"measurement": "inhibition", "setting": "[3]", "value": "Active"}, {"measurement": "Activity", "setting": "[5]", "value": "Not Active"}]}, {"smiles": "CC1(C)CCc2c(C(=O)N3CCOCC3)cc3c(OCc4ccc(C(F)(F)F)cc4)cccc3c2O1", "values": [{"measurement": "inhibition", "setting": "[3]", "value": "Active"}, {"measurement": "Activity", "setting": "[5]", "value": "Not Active"}]}, {"smiles": "CC1(C)CCc2c(C(=O)N3CCOCC3)cc3c(OCc4ccccc4)cccc3c2O1", "values": [{"measurement": "inhibition at 10 µM", "setting": "[6]", "value": 2, "unit": "%"}, {"measurement": "Activity", "setting": "[5]", "value": "Not Active"}, {"measurement": "inhibition at 100 µM", "setting": "[7]", "value": 66, "unit": "%"}]}, {"smiles": "COc1cccc(COc2cccc3c4c(c(-c5nnco5)cc23)CCC(C)(C)O4)c1", "values": [{"measurement": "inhibition", "setting": "[1]", "value": "Active"}]}, {"smiles": "CC1CN(C(=O)c2cc3c(OCc4c(Cl)cccc4Cl)cccc3c3c2CCC(C)(C)O3)CC(C)O1", "note": "(stereo unspecified)", "values": [{"measurement": "fold change (FC)", "setting": "[8]", "value": 2}]}, {"smiles": "COc1cccc(COc2cccc3c4c(c(C(=O)N5CCOCC5)cc23)CCC(C)(C)O4)c1", "values": [{"measurement": "inhibition", "setting": "[3]", "value": "Active"}]}, {"smiles": "CC1(C)CC(=O)c2ccc(OCC(=O)Nc3ccc(C#N)c(C(F)(F)F)c3)cc2O1", "values": [{"measurement": "fold change (FC)", "setting": "[9]", "value": 2}, {"measurement": "inhibition", "setting": "[1]", "value": "Active"}, {"measurement": "Activity", "setting": "[4]", "value": "Not Active"}, {"measurement": "Activity", "setting": "[5]", "value": "Not Active"}, {"measurement": "fold change (FC)", "setting": "[10]", "value": 4}]}, {"smiles": "Cc1ccc(COc2cccc3c4c(c(-c5nnco5)cc23)CCC(C)(C)O4)cc1", "values": [{"measurement": "fold change (FC)", "setting": "[11]", "value": "< 16"}, {"measurement": "fold change (FC)", "setting": "[12]", "value": "< 16"}, {"measurement": "fold change (FC)", "setting": "[13]", "value": "< 16"}, {"measurement": "fold change (FC)", "setting": "[8]", "value": 2}, {"measurement": "fold change (FC)", "setting": "[14]", "value": "< 16"}, {"measurement": "inhibition at 10 µM", "setting": "[6]", "value": 6, "unit": "%"}, {"measurement": "fold change (FC)", "setting": "[15]", "value": 2}, {"measurement": "inhibition at 100 µM", "setting": "[7]", "value": 87, "unit": "%"}]}]}
